Measured values: ChEMBL document CHEMBL1136055, “3-Heteroaryl-2-pyridones: benzodiazepine site ligands with functional delectivity for alpha 2/alpha 3-subtypes of human GABA(A) receptor-ion channels” (J Med Chem, 2002)

Legend:
[1] = target: T1, GABA-A receptor; alpha-3/beta-3/gamma-2 (Homo sapiens, UniProt P18507+P28472+P34903); assay: Binding affinity by displacement of [3H]Ro-151788 from recombinant human gamma-aminobutyric-acid A receptor alpha3,beta3,gamma2 stably expressed in L cells; type: cell-based
T1 sequence (P18507 whole entry): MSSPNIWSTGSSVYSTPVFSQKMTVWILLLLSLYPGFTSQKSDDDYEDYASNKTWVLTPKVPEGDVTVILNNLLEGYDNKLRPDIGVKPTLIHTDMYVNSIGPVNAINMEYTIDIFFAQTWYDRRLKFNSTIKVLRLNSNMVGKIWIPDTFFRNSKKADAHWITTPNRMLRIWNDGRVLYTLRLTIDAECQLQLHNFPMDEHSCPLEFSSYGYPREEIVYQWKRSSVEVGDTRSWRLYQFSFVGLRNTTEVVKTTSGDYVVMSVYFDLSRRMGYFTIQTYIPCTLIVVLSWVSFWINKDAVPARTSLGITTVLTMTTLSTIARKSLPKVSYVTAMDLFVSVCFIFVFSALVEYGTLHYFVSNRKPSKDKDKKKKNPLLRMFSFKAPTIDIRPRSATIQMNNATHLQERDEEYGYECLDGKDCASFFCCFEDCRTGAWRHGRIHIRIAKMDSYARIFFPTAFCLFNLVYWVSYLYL
T1 sequence (P28472 whole entry): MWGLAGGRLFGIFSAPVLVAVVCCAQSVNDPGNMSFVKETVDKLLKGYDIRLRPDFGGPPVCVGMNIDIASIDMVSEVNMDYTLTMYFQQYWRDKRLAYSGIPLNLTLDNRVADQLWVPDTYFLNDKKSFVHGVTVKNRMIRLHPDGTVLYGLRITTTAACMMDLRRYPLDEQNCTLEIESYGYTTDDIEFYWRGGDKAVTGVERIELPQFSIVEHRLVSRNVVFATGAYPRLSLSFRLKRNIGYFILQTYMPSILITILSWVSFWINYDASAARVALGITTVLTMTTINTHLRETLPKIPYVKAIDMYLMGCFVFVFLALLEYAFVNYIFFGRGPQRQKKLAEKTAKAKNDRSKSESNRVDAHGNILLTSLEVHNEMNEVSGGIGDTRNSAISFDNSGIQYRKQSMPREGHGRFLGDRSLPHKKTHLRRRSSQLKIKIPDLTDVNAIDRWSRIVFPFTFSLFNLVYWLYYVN
T1 sequence (P34903 whole entry): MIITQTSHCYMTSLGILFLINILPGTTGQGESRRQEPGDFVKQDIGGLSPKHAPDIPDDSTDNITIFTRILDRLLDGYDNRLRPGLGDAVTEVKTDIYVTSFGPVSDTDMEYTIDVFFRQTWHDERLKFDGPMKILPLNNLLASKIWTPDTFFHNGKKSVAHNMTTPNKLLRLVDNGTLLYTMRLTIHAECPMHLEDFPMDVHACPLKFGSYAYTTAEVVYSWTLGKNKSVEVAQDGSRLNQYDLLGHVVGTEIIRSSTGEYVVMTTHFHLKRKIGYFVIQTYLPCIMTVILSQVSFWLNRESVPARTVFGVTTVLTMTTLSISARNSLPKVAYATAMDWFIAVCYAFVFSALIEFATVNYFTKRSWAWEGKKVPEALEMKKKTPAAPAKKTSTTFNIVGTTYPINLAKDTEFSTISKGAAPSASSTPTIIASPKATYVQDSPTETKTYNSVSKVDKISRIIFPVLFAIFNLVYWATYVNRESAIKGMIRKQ
How it was run: (§1)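 Competition binding against [3H]Ro15-1788 on cloned human α1/α2/α3/α5 β3γ2S receptors stably expressed in L(tk-) cells. Six to eight test concentrations spaced in half-log steps. Ki given as mean (SEM), n = 3-5, reported to two significant figures.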

[2] = target: GABA-A receptor; alpha-2/beta-3/gamma-2 (Homo sapiens) (UniProt P18507+P28472+P47869); assay: Modulatory effect on coapplication with GABA at human Gamma-aminobutyric acid A receptor alpha-2-beta-3-gamma-2 expressed inXenopus oocytes; type: cell-based; settings: Oocyte
How it was run: (§2)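 Two-electrode voltage clamp of Xenopus oocytes transiently expressing human α1, α2 or α3 β3γ2S receptors. Test compound is co-applied with GABA at its EC20 (GABA range 4-30 µM). Result is the % change in GABA current, mean (SEM), n = 3-7, at the stated test compound concentration (µM).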

[3] = target: T2, GABA-A receptor; alpha-2/beta-3/gamma-2 (Homo sapiens, UniProt P18507+P28472+P47869); assay: Displacement of [3H]Ro-151788 from human Gamma-aminobutyric acid A receptor alpha-2-beta-3-gamma-2 stably expressed in L(tk-) cells; type: cell-based; how it was run: as §1
T2 sequence (P18507 whole entry): T1 sequence (P18507 whole entry)
T2 sequence (P28472 whole entry): T1 sequence (P28472 whole entry)
T2 sequence (P47869 whole entry): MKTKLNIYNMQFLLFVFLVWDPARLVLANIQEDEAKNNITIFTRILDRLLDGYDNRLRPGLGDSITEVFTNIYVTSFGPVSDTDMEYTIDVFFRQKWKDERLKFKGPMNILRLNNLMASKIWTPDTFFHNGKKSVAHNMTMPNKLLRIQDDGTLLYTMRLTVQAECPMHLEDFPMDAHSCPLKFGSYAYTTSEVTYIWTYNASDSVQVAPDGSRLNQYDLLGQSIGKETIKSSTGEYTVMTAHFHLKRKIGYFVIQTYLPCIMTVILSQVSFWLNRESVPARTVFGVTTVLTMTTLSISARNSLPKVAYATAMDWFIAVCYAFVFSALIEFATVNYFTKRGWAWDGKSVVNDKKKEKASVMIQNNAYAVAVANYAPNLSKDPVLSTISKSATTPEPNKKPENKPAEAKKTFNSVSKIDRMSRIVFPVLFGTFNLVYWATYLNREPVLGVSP

[4] = target: T3, GABA-A receptor; alpha-1/beta-3/gamma-2 (Homo sapiens, UniProt P14867+P18507+P28472); assay: Displacement of [3H]Ro-151788 from human GABA-A receptor alpha-1-beta-3-gamma-2 subunits expressed in L(tk-) cells (<50% inhibition at 10 uM); type: cell-based
T3 sequence (P14867 whole entry): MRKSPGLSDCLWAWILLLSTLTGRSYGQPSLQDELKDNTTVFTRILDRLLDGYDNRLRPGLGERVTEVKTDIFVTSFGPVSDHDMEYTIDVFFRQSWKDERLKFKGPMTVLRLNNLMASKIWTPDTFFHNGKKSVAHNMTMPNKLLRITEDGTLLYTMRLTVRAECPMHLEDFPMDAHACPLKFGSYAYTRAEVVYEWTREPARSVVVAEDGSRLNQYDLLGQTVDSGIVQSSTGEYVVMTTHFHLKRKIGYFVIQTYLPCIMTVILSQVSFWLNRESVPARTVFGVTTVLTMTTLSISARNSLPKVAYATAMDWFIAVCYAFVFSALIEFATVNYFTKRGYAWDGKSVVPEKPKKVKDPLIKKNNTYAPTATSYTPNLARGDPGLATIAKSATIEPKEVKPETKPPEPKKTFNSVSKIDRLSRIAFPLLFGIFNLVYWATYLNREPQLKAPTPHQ
T3 sequence (P18507 whole entry): T1 sequence (P18507 whole entry)
T3 sequence (P28472 whole entry): T1 sequence (P28472 whole entry)

[5] = target: GABA-A receptor; alpha-3/beta-3/gamma-2 (Homo sapiens) (UniProt P18507+P28472+P34903); assay: Modulatory effect on coapplication with GABA at human Gamma-aminobutyric acid A receptor alpha-3-beta-3-gamma-2 in Xenopus oocytes.; type: cell-based; settings: Oocyte; how it was run: as §2
[6] = target: T4, GABA-A receptor; alpha-5/beta-3/gamma-2 (Homo sapiens, UniProt P18507+P28472+P31644); assay: Inhibition of [3H]Ro-151788 binding to human GABA A receptor (alpha-5-beta-3-gamma-2) stably expressed in L(tk-) cells.; type: cell-based; how it was run: as §1
T4 sequence (P18507 whole entry): T1 sequence (P18507 whole entry)
T4 sequence (P28472 whole entry): T1 sequence (P28472 whole entry)
T4 sequence (P31644 whole entry): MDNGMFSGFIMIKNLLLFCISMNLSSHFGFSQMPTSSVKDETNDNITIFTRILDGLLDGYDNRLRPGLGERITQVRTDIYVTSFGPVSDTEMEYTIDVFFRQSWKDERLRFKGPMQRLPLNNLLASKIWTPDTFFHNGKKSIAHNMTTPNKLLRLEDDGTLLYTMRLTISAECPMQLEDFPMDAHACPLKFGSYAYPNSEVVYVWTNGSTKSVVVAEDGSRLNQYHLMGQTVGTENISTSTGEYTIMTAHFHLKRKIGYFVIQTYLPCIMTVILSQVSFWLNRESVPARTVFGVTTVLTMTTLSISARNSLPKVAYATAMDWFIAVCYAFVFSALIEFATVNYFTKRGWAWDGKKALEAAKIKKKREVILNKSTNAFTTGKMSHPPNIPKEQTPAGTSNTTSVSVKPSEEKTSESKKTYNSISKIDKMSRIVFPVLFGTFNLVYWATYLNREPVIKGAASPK

[7] = target: T5, GABA-A receptor; alpha-1/beta-3/gamma-2 (Homo sapiens) (UniProt P14867+P18507+P28472); assay: Modulatory effect on coapplication with GABA at human Gamma-aminobutyric acid A receptor alpha-1-beta-3-gamma-2 in Xenopus oocyte.; how it was run: as §2
[8] = target: T5, GABA-A receptor; alpha-1/beta-3/gamma-2 (Homo sapiens); assay: Modulatory effect on coapplication with GABA at human Gamma-aminobutyric acid A receptor alpha-1-beta-3-gamma-2 expressed in Xenopus oocytes; type: cell-based; settings: Oocyte; how it was run: as §2
[9] = target: T3, GABA-A receptor; alpha-1/beta-3/gamma-2; assay: Inhibition of [3H]Ro-151788 binding to human GABA A receptor (alpha-1-beta-3-gamma-2) stably expressed in L(tk-) cells.; type: cell-based
[10] = target: T4, GABA-A receptor; alpha-5/beta-3/gamma-2; assay: Displacement of [3H]Ro-151788 from human GABA-A receptor alpha-5-beta-3-gamma-2 subunits expressed in L(tk-) cells (<50% inhibition at 2 uM); type: cell-based
[11] = target: T2, GABA-A receptor; alpha-2/beta-3/gamma-2; assay: Displacement of [3H]Ro-151788 from human GABA-A receptor alpha-2-beta-3-gamma-2 subunits expressed in L(tk-) cells (<50% inhibition at 2 uM); type: cell-based
[12] = target: T3, GABA-A receptor; alpha-1/beta-3/gamma-2; assay: Displacement of [3H]Ro-151788 from human GABA-A receptor alpha-1-beta-3-gamma-2 subunits expressed in L(tk-) cells (<50% inhibition at 3 uM); type: cell-based
[13] = target: T4, GABA-A receptor; alpha-5/beta-3/gamma-2; assay: Displacement of [3H]Ro-151788 from human GABA-A receptor alpha-5-beta-3-gamma-2 subunits expressed in L(tk-) cells; type: cell-based; how it was run: as §1
[14] = target: T3, GABA-A receptor; alpha-1/beta-3/gamma-2; assay: Displacement of [3H]Ro-151788 from human GABA-A receptor alpha-1-beta-3-gamma-2 subunits expressed in L(tk-) cells (<50% inhibition at 100 uM); type: cell-based

SMILES | Ki [1] [nM] | percent modulation of GABA EC20 response [2] [%] | Ki [3] [nM] | Ki [4] [nM] | percent modulation of GABA EC20 response [5] [%] | Ki [6] [nM] | percent modulation of GABA EC20 response [7] [%] | EC20 [8] [%] | Ki [9] [nM] | Ki [10] [nM] | Ki [11] [nM] | Ki [12] [nM] | Ki [13] [nM] | Ki [14] [nM]
COC(=O)c1cc(-c2ccc(OC)cc2)c(-c2ccc(N(C)C)cc2)n(C)c1=O | 250 | 81 | 600 | > 3000 | 132 | > 667 | 181 | – | – | – | – | – | – | –
COc1ccc(-c2cc(C#N)c(=O)n(C)c2-c2ccc(N(C)C)cc2)cc1 | 860 | -16 | 1800 | – | 8 | – | 7 | – | – | > 667 | – | – | – | –
COc1ccc(-c2cc(C#N)c(O)nc2-c2ccc(N(C)C)cc2)cc1 | > 30000 | – | > 30000 | – | – | > 667 | – | – | – | – | – | – | – | > 30000

Further lines, results first:

Ki [1] [nM] | percent modulation of GABA EC20 response [2] [%] | Ki [3] [nM] | Ki [4] [nM] | percent modulation of GABA EC20 response [5] [%] | Ki [6] [nM] | percent modulation of GABA EC20 response [7] [%] | EC20 [8] [%] | Ki [9] [nM] | Ki [10] [nM] | Ki [11] [nM] | Ki [12] [nM] | Ki [13] [nM] | Ki [14] [nM] | SMILES
15 | 15 | 23 | – | 36 | 350 | – | 9 | 30 | – | – | – | – | – | COc1ccc(-c2cc(-c3cccs3)c(=O)n(C)c2-c2ccncc2)cc1
> 1000 | – | – | – | – | – | – | – | – | – | > 667 | > 1000 | > 667 | – | COc1ccc(-c2cc(-c3nc(C)no3)c(=O)n(C)c2-c2ccncc2)cc1
